Measurements taken from ChEMBL document CHEMBL4371094, “Secondary Metabolites from the Fungus Dictyosporium sp. and Their MALT1 Inhibitory Activities” (J Nat Prod, 2019).
pIC50: −log10 of the molar value. The source made the active and inactive calls. No cut-off for these calls is given here.

How the values were obtained:
[1] = biological target: T1, Mucosa-associated lymphoid tissue lymphoma translocation protein 1 (Homo sapiens) (UniProt Q9UDY8); assay: Inhibition of full-length human GST-tagged MALT1 isoform A (824 residues) expressed in Escherichia coli at 100 uM using Ac-LRSR-MCA as substrate after 1 hr by fluorescence assay
T1 sequence (whole entry): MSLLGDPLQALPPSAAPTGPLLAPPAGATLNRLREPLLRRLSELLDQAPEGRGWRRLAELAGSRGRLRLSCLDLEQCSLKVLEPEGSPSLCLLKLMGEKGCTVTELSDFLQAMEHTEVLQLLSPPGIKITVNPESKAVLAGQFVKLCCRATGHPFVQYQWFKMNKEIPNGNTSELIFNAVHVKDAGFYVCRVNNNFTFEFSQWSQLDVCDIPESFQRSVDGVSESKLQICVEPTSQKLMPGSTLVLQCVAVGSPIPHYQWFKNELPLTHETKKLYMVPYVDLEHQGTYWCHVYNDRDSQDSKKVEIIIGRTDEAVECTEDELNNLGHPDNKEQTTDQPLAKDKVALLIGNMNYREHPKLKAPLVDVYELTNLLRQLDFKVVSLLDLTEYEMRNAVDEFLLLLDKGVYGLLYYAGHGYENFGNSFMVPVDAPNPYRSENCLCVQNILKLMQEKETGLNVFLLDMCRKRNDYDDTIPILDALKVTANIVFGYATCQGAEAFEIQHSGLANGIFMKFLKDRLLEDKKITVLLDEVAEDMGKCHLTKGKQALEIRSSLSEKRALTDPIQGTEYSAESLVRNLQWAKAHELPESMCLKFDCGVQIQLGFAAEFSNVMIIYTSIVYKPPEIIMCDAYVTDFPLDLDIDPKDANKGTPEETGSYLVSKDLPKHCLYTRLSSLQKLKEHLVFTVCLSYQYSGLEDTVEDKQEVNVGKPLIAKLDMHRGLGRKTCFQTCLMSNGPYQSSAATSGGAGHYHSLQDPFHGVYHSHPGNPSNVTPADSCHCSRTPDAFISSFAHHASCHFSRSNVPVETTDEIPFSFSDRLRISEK

[2] = biological target: T2, Mucosa-associated lymphoid tissue lymphoma translocation protein 1 (Homo sapiens, UniProt Q9UDY8); assay: Inhibition of full-length human GST-tagged MALT1 isoform A (824 residues) expressed in Escherichia coli using Ac-LRSR-MCA as substrate after 1 hr by fluorescence assay
T2 sequence (Q9UDY8 whole entry): T1 sequence (whole entry)
Summary of the method: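 Recombinant MALT1-GST, 25 nM final, in buffer of 50 mM Tris HCl pH 7.5, 0.05% CHAPS, 1 mM DTT, 0.1 mM EGTA, 0.8 M sodium citrate. Started by adding 150 μM Ac-LRSR-MCA with compound (0−250 μM). 37 °C for 1 h, quenched with equal volume 0.2% SDS, AMC fluorescence read at ex 342/em 441 nm in quadruplicate. Prequenched background subtracted, normalized to vehicle control.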

[3] = biological target: T1, Mucosa-associated lymphoid tissue lymphoma translocation protein 1 (Homo sapiens); assay: Inhibition of full-length human GST-tagged MALT1 isoform A (824 residues) expressed in Escherichia coli at >100 uM in presence of AMC after 1 hr by fluorescence assay

Row | SMILES | inhibition [1] | pIC50 [2] | inhibition [3]
1 | COC(=O)c1cc(O)cc2oc3cc(C)cc(O)c3c(=O)c12 | inactive | – | –
2 | CCc1c(OC)cc2c(c1O)C(=O)CC[C@@H]2O | inactive | – | –
3 | COc1cc2c(c(O)c1[C@H](C)O)C(=O)CC[C@@H]2O | inactive | – | –
4 | COc1c(C)cc(O)c2c1[C@H](O)[C@]1(C(=O)C(CC=C(C)C)=CC[C@H]1O)C2=O | inactive | – | –
5 | CCc1c(OC)cc2c(c1O)C(=O)CC[C@@]21C[C@@H](O)C(=O)O1 | inactive | – | –

Further lines, results first:

Row | inhibition [1] | pIC50 [2] | inhibition [3] | SMILES
6 | inactive | – | – | Cc1cc([C@@H]2C[C@H](O)C(=O)O2)c2c(=O)c3c(O)cccc3oc2c1
7 | inactive | – | – | Cc1cc(CO)c2c(=O)c3c(O)cccc3oc2c1
8 | – | 4.29 | Active | COC(=O)C1=CC=COc2oc3cc(C)cc(O)c3c(=O)c21
9 | – | 4.49 | Active | COC(=O)C1=CC(C)=COc2oc3cccc(O)c3c(=O)c21
10 | inactive | – | – | COC(=O)c1cccc2oc3cc(C)cc(O)c3c(=O)c12
11 | – | 7.80 | – | CC(C)[C@H](NC(=O)OCc1ccccc1)C(=O)N[C@@H](CCCNC(=N)N)C(=O)N1CCC[C@H]1C(=O)N[C@@H](CCCNC(=N)N)C(=O)CF
12 | inactive | – | – | COC(=O)c1cc(C)c(O)c2oc3cccc(O)c3c(=O)c12
